Assay results taken from ChEMBL document CHEMBL1145208, “3-Substituted imidazo[1,2-d][1,2,4]-thiadiazoles: a novel class of factor XIIIa inhibitors” (J Med Chem, 2005).
Values after ≈ are worked out from the molar mass of the structure shown.

Columns and labels:
[1] = Solubility at pH 7.4 was determined; format: physicochemical; details: buffer
In short: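 Aqueous solubility of the inhibitors measured at pH 7.4, reported in mg/mL.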

[2] = molecular target: T1, Coagulation factor XIII A chain (Homo sapiens, UniProt P00488); assay: In vitro inhibitory concentration of compound against factor XIIIa
T1 sequence (P00488 whole entry): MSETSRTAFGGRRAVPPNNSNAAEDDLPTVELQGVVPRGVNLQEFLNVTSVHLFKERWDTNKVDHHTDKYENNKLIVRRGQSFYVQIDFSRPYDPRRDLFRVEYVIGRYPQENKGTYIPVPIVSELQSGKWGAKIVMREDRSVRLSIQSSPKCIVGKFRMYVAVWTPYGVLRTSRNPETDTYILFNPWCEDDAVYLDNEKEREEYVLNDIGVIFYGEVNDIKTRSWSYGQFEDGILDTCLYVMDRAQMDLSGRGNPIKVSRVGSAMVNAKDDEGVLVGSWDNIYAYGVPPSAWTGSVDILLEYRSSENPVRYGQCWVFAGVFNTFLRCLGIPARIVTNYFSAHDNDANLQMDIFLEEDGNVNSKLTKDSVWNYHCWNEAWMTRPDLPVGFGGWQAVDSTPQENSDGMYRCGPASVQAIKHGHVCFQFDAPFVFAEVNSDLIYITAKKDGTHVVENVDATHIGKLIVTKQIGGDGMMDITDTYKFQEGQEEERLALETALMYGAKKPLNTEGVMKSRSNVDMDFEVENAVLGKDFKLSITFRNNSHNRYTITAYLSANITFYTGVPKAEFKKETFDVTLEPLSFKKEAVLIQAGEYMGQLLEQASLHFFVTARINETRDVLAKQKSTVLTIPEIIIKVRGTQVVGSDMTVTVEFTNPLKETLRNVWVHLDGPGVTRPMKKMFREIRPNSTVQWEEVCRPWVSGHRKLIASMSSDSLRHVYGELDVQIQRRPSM

[3] = tested on: Cell line; assay: Concentration causing reduction in fibrin gamma-chain cross-linking in platelet-depleted human plasma; format: functional

## O=C(O)CN(CCCCCCNS(=O)(=O)c1ccccc1[N+](=O)[O-])c1nsc2nccn12
[1]
  solubility: 380 µg/mL (≈ 787 µM)

## O=[N+]([O-])c1ccc(S(=O)(=O)NCCCCCCNc2n[s+]c3[n-]ccn23)cc1
[2]
  IC50: 0.91 µM

## O=[N+]([O-])c1ccccc1S(=O)(=O)NCCCCCCNc1nsc2nccn12
[3]
  Concentration: 160 µM

## O=[N+]([O-])c1ccccc1S(=O)(=O)NCCCCCCNc1ncccc1[N+](=O)[O-]
[2]
  IC50: 170 µM
